Results as given in ChEMBL document CHEMBL4190310, “Identification of 3,4-dihydro-2H-thiochromene 1,1-dioxide derivatives with a phenoxyethylamine group as highly potent and selective α1D adrenoceptor antagonists” (Eur J Med Chem, 2017).

Experiments:
[1] = target: T1, Alpha-1D adrenergic receptor (Homo sapiens, UniProt P25100); experiment: Displacement of 7-methoxy-[3H]-prazosin from human alpha1D-adrenoreceptor expressed in CHOK1 cell membranes after 60 mins by TopCount liquid scintillation counting method
T1 sequence (P25100 whole entry): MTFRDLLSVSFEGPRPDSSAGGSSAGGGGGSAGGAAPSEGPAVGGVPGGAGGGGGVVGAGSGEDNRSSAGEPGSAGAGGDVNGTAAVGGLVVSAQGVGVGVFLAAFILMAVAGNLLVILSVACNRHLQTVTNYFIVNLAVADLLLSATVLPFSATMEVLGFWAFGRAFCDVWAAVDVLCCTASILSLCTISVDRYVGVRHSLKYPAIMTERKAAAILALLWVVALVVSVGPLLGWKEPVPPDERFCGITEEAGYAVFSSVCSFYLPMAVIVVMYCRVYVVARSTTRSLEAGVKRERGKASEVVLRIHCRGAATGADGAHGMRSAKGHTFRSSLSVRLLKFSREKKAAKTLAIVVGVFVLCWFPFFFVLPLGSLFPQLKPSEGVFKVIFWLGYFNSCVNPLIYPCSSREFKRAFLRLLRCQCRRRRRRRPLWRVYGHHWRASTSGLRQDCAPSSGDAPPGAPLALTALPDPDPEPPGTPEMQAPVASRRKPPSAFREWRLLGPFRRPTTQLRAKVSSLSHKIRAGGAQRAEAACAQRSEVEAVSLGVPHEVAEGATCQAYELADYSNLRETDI
Outline: (§1)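 Membranes (10 µg protein per receptor subtype) incubated with 2.5 nmol/L 7-methoxy-[3H]-prazosin and test compound at 12 concentrations. Buffer: 50 mmol/L Tris-HCl pH 7.5, 10 mmol/L MgCl2, 5 mmol/L EDTA, 0.5% BSA. Incubated 60 min at room temperature, then filtered on GF/C and washed with Tris-HCl. Nonspecific binding set with 10 µmol/L phentolamine. IC50 from logistic regression; Ki = IC50/(1 + [ligand]/Kd).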

[2] = target: T2, Alpha-1B adrenergic receptor (Homo sapiens, UniProt P35368); experiment: Displacement of 7-methoxy-[3H]-prazosin from human alpha1B-adrenoreceptor expressed in CHOK1 cell membranes after 60 mins by TopCount liquid scintillation counting method; outline: as §1
T2 sequence (P35368 whole entry): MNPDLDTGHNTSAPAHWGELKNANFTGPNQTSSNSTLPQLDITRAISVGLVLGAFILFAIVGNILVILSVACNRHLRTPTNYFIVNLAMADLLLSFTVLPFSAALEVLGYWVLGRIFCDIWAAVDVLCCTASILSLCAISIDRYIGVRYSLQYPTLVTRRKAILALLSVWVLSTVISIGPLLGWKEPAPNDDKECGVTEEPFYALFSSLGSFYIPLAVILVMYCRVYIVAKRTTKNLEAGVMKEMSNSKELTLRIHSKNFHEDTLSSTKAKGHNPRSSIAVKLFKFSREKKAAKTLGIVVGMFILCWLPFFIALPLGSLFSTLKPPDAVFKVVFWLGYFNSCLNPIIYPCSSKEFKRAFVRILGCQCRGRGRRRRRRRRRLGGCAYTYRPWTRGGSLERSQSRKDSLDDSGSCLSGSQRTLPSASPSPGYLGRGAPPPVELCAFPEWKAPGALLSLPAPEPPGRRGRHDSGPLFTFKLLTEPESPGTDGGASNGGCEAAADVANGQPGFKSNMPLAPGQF

[3] = target: T3, Alpha-1A adrenergic receptor (Homo sapiens, UniProt P35348); experiment: Displacement of 7-methoxy-[3H]-prazosin from human alpha1A-adrenoreceptor expressed in CHOK1 cell membranes after 60 mins by TopCount liquid scintillation counting method; outline: as §1
T3 sequence (P35348 whole entry): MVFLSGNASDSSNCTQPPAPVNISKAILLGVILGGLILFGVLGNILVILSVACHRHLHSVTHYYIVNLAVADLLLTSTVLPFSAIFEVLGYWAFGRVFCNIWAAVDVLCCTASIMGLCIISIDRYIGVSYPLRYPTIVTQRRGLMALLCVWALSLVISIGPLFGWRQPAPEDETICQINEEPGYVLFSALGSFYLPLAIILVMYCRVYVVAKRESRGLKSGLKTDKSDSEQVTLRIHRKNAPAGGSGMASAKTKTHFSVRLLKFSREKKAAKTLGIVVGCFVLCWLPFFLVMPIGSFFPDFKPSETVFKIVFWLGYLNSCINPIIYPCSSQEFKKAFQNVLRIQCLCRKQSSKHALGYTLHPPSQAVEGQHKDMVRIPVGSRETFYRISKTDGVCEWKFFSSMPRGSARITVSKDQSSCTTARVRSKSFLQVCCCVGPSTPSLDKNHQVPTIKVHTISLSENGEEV

CYP3A4 = CYP3A4 (Homo sapiens, UniProt P08684); experiment: Inhibition of human microsomal CYP3A4 at 10 uM after 10 mins by LC-MS/MS analysis relative to control; type: ADME; details: microsomes
Chain of CYP3A4 (P08684 whole entry): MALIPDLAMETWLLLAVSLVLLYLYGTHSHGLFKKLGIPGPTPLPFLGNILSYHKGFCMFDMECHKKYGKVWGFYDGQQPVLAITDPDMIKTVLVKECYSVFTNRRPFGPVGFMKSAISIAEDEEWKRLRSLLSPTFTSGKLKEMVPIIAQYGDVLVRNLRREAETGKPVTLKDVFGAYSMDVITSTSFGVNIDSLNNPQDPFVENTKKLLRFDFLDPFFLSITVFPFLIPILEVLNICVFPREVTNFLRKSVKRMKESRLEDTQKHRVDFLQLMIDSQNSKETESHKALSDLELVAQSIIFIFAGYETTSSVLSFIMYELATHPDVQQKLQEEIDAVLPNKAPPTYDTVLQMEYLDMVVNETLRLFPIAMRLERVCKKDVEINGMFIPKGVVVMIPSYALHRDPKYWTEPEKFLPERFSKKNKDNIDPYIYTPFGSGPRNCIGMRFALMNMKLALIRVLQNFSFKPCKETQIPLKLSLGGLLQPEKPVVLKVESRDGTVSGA
Outline: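 Reversible inhibition test. Midazolam substrate incubated with 0.1 mg/mL human liver microsomes and 10 µM test compound for 10 min at 37 °C. Stopped with acetonitrile/water.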

[4] = target: T4, Alpha-1D adrenergic receptor (Rattus norvegicus) (UniProt P23944); experiment: Antagonist activity at alpha1D-adrenoreceptor in Wistar rat bladder strips assessed as relaxation of PHE-induced contractile response after 30 mins; type: functional
T4 sequence (whole entry): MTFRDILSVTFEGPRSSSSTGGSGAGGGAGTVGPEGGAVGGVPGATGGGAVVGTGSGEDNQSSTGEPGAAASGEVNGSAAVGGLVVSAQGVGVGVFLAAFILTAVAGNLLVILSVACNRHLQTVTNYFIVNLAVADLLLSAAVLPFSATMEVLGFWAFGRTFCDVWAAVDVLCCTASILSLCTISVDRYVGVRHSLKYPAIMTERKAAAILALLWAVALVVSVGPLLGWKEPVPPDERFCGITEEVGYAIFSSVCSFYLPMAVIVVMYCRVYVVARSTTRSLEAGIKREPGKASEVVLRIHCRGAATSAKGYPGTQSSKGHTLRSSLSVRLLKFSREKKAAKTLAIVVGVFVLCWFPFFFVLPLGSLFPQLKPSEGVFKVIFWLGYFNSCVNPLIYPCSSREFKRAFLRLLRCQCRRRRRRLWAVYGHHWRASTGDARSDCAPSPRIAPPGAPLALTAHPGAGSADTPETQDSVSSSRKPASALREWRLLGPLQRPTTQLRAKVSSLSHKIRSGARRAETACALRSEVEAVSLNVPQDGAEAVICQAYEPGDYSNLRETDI

Homo sapiens [5] = organism: Homo sapiens; experiment: Selectivity ratio of Ki for human alpha1A-adrenoreceptor to Ki for human alpha1D-adrenoreceptor
Homo sapiens [6] = organism: Homo sapiens; experiment: Selectivity ratio of Ki for human alpha1B-adrenoreceptor to Ki for human alpha1D-adrenoreceptor

| Structure (SMILES) | Ki [1] | Ki [2] | Ki [3] | inhibition at 10 min, 10 µM (CYP3A4) | IC30 [4] | Ratio Ki (Homo sapiens [5]) | Ratio Ki (Homo sapiens [6]) |
| --- | --- | --- | --- | --- | --- | --- | --- |
| Fc1ccc(Cl)c(OCCNCc2cccc(Cl)c2)c1 | 65 nM | > 120 nM | > 270 nM |  |  |  |  |
| COc1cccc2c1C(NCCOc1cc(F)ccc1F)CCS2(=O)=O (stereo unspecified) | 9.5 nM |  |  | 28.6% |  |  |  |
| CS(=O)(=O)c1ccc2c(c1)C(NCCOc1cc(F)ccc1F)CCS2(=O)=O (stereo unspecified) | 310 nM |  |  | 5.2% |  |  |  |
| CC(NCCOc1cc(F)ccc1Cl)c1ccccc1S(C)(=O)=O (stereo unspecified) | > 94 nM | > 120 nM | > 270 nM |  |  |  |  |
| NC(=O)c1ccc2c(c1)C(NCCOc1cc(F)ccc1F)CCS2(=O)=O (stereo unspecified) | 86 nM |  |  | 12.5% |  |  |  |
| O=S1(=O)CC(NCCOc2cc(F)ccc2Cl)c2ccccc21 (stereo unspecified) | > 94 nM | > 120 nM | > 270 nM |  |  |  |  |
| COc1ccc2c(c1)S(=O)(=O)CCC2NCCOc1cc(F)ccc1F (stereo unspecified) | 38 nM |  |  | 34.3% |  |  |  |
| CS(=O)(=O)c1ccc(Cl)cc1CNCCOc1cc(F)ccc1Cl | 17 nM | 1100 nM | 1800 nM |  | 250 nM | 110 | 65 |
| O=S1(=O)CCC(NCCOc2cc(F)ccc2F)c2ccccc21 (stereo unspecified) | 17 nM |  |  | 26.5% |  |  |  |
| CNc1ccc2c(c1)[C@H](NCCOc1cc(F)ccc1F)CCS2(=O)=O | 62 nM | > 1200 nM | 1200 nM | 26.7% |  | 19 | > 20 |
| O=S1(=O)CCC(NCCOc2cc(F)ccc2F)c2cc(F)ccc21 (stereo unspecified) | 12 nM |  |  | 23.1% |  |  |  |
| COc1cccc2c1S(=O)(=O)CCC2NCCOc1cc(F)ccc1F (stereo unspecified) | 170 nM |  |  | 17.1% |  |  |  |

Now those with a lower Ki [1], led by results:

| Ki [1] | Ki [2] | Ki [3] | inhibition at 10 min, 10 µM (CYP3A4) | IC30 [4] | Ratio Ki (Homo sapiens [5]) | Ratio Ki (Homo sapiens [6]) | Structure (SMILES) |
| --- | --- | --- | --- | --- | --- | --- | --- |
| 8.6 nM | 30 nM | 150 nM |  |  |  |  | CS(=O)(=O)c1ccccc1CCNCCOc1cc(F)ccc1Cl |
| 0.85 nM | 430 nM | 350 nM | 26.1% | 80 nM | 410 | 510 | CNc1ccc2c(c1)C(NCCOc1cc(F)ccc1F)CCS2(=O)=O (stereo unspecified) |
| 0.3 nM | 150 nM | 130 nM | 20.7% | 5.5 nM | 430 | 500 | CNc1ccc2c(c1)[C@@H](NCCOc1cc(F)ccc1F)CCS2(=O)=O |
| 1.5 nM |  |  | 22.7% |  |  |  | COc1ccc2c(c1)C(NCCOc1cc(F)ccc1F)CCS2(=O)=O (stereo unspecified) |
| 4.3 nM | > 120 nM | > 270 nM |  | 140 nM |  |  | CS(=O)(=O)c1ccccc1CNCCOc1cc(F)ccc1Cl |
| 9.1 nM | 44 nM | 50 nM |  |  |  |  | CS(=O)(=O)c1ccccc1CCCNCCOc1cc(F)ccc1Cl |
| 3.9 nM | > 120 nM | > 270 nM | 52.3% | 54 nM |  |  | O=S1(=O)CCC(NCCOc2cc(F)ccc2Cl)c2ccccc21 (stereo unspecified) |
